Test [1] can be described thus: Binding constant dissolved in DMSO against hematin receptor at pH 7.4 (HEPES Buffer) upon incubation at 30 degree C. The gist of the method: (§1)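 Hemin from 1.2 mM DMSO stock diluted to ~12 μM in 40% aqueous DMSO, 0.02 M HEPES, apparent pH 7.4–7.5 (monomeric hematin). Drug serial dilutions mixed with heme in microplate wells, 30 min incubation at the stated temperature, absorbance at 405 nm (Soret). Reference wells without heme subtract drug absorbance. Triplicate readings; log K by nonlinear least-squares fit, 1:1 heme–drug model.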

A short description of test [2]: Binding constant dissolved in DMSO against hematin receptor at pH 7.4 (HEPES Buffer) upon incubation at 37 degree C. In a few lines:
as §1

The nature of test [3]: Binding constant dissolved in DMSO against hematin receptor at pH 7.4 (HEPES Buffer) upon incubation at 42 degree C. In a few lines:
as §1

Test [4] can be described thus: Dose (diphosphate) present in DMSO required to inhibit Plasmodium berghei N/13 infected mice (Mus musculus) administered subcutaneously 3-4 hr after infection on day 1 and then twice daily on days 2 and 3. It counts as functional. Particulars: sc, read-out: ID50 (the source's name). The gist of the method:
(§2)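 MF1 mice inoculated iv with 2×10^7 P. berghei N/13 parasitized erythrocytes. Drug given sc as five injections over 72 h in olive oil/DMSO (96:4) or saline/DMSO (96:4). Parasitemia read at 72 h on Leishman-stained tail blood smears, 4–8 mice per dose, 2–8 dose levels. ID50 is the dose giving 50% inhibition versus concurrent vehicle-treated mice.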

Another test relates to Plasmodium falciparum. The experiment in a line: In vitro inhibition of Plasmodium falciparum K1. It counts as functional. The gist of the method:
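Synchronized, mostly ring-stage P. falciparum K1 at 1.0% parasitemia in RPMI 1640 with 25 mM HEPES pH 7.4 and 32 mM NaHCO3. Drug from DMSO stock, final DMSO ≤0.01%. Culture 24 h at 37 °C under 17% O2/3% CO2/80% N2, then 18–24 h with [3H]hypoxanthine. Incorporation counted by scintillation after filter harvest; IC50 reported.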

Test [5] in a line: Binding constant dissolved in DMSO against hematin receptor at pH 7.4 (HEPES Buffer) upon incubation at 23 degree C. The gist of the method: as §1
Test [6] is described as follows: Dose of the compound (hydrochloride) required to inhibit Plasmodium berghei Plasmodium berghei N/13 parasitemia by 50%. It counts as functional. Particulars: read-out: ID50 (the source's name). The gist of the method: (§3)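 P. berghei-infected MF1 mice (2×10^7 parasitized erythrocytes iv). Drug in Water for Injections BP/DMSO (98:2) at 65 and 199 μM in drinking water, ad libitum; daily volume drunk measured to calculate dose. Parasitemia on Leishman-stained tail smears at 72 h, 4–8 mice per group. ID50 is 50% inhibition versus vehicle-treated mice.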

The nature of test [7]: Dose (dihydrochloride) present in DMSO required to inhibit Plasmodium berghei NY infected mice (Mus musculus) administered intraperitoneally. Particulars: ip, read-out: ID50 (the source's name). It counts as functional. In a few lines:
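MF1 mice infected iv with 2×10^7 P. berghei NY parasitized erythrocytes. Dosing ip, five injections over 72 h, in Water for Injections BP/DMSO (96:4). Parasitemia counted on Leishman-stained tail smears at 72 h, groups of 4–8 mice. ID50 derived from 2–8 dose levels relative to vehicle-treated controls.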

Another test has as its system Plasmodium berghei. Put plainly: In vivo 50% inhibition of parasitaemia in Plasmodium berghei infected mice (Mus musculus) by oral dose. It counts as functional. Conditions: read-out: ID50 (the source's name). The gist of the method:
as §3

A short description of test [8]: Dose present in DMSO required to inhibit Plasmodium berghei N/13 infected mice (Mus musculus) administered subcutaneously 3-4 hr after infection on day 1 and then twice daily on days 2 and 3. It counts as functional. Conditions: sc, read-out: ID50 (the source's name). In a few lines: as §2
Test [9] can be described thus: Dose (dihydrochloride) present in DMSO required to inhibit Plasmodium berghei N/13 infected mice (Mus musculus) administered subcutaneously. It counts as functional. Particulars: sc, read-out: ID50 (the source's name). The gist of the method: as §2

Molecules are shown by their SMILES.

On to `CCN(CC)CCCC(C)Nc1ccnc2cc(Cl)ccc12` (stereo not given) [CHLOROQUINE], for which the Log K in test [1] was 5.4; in test [2], 5.4; in test [3], 5.3. The ED50 in test [4] was 8.3 µmol/kg. The compound further registered an IC50 in the test with Plasmodium falciparum of 230 nM.
With `Clc1ccc2c(Nc3cccc(Nc4ccnc5cc(Cl)ccc45)c3)ccnc2c1` [METAQUINE], the Log K was 6.1 in test [5], 5.4 in [1], 5.1 in [2] and 5.8 in [3]. In addition, the ED50 is 2.4 µmol/kg in test [6]; 3.2 µmol/kg in test [7]; 25 µmol/kg in the test on Plasmodium berghei; 1.5 µmol/kg in [8]; 2.9 µmol/kg in [9]. Moreover, the IC50 in the test on Plasmodium falciparum was found to be 170 nM.

Usually IC50 stands for the concentration that inhibits the measured activity by half.

The record behind these values is ChEMBL document CHEMBL1141156, “Mapping antimalarial pharmacophores as a useful tool for the rapid discovery of drugs effective in vivo: design, construction, characterization, and pharmacology of metaquine” (2005).
